From ChEMBL document CHEMBL1153183, “Pyridine containing M(1) positive allosteric modulators with reduced plasma protein binding” (Bioorg Med Chem Lett, 2010)

How the values were obtained:
[1] = molecular target: T1, Muscarinic acetylcholine receptor M1 (Homo sapiens) (UniProt P11229); assay: Allosteric modulation of human muscarinic M1 receptor expressed in CHO cells assessed as effect on acetylcholine-induced calcium mobilization by FLIPR assay; type: functional, cell-based
T1 sequence (whole entry): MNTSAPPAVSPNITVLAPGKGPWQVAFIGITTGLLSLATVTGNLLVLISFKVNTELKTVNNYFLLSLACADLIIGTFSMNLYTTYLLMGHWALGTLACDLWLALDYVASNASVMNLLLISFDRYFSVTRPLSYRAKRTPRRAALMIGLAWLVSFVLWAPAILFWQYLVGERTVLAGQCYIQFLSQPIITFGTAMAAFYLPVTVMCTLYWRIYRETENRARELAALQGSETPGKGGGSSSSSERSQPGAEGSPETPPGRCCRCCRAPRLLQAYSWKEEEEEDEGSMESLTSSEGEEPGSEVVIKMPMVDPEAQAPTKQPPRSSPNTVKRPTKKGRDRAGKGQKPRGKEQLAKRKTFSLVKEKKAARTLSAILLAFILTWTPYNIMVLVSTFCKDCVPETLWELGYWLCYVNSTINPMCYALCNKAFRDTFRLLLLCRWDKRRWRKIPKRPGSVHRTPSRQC
Outline: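 Human M1-expressing CHO cells; test compound added with an EC20 concentration of acetylcholine; calcium mobilization read on FLIPR384. Inflection point (IP) derived; percent max is the maximum potentiated EC20 response. Values are the mean of at least two experiments; interassay variability ±30% for IP unless otherwise noted.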

[2] = molecular target: T1, Muscarinic acetylcholine receptor M1 (Homo sapiens); assay: Potentiation of human muscarinic M1 receptor expressed in CHO cells assessed as effect on acetylcholine-induced calcium mobilization by FLIPR assay at 30 uM
[3] = molecular target: T1, Muscarinic acetylcholine receptor M1 (Homo sapiens); assay: Allosteric modulation of human muscarinic M1 receptor expressed in CHO cells assessed as effect on acetylcholine-induced calcium mobilization by FLIPR assay relative to 1-Biphenyl-4-ylmethyl-4-oxo-1,4-dihydro-quinoline-3-carboxylic acid; type: functional, cell-based
[4] = Drug level Sprague-Dawley rat cerebrospinal fluid at 10 mg/kg, po after 2 hrs
[5] = Ratio of drug level in brain to plasma Sprague-Dawley rat at 10 mg/kg, po after 2 hrs
[6] = Drug level Sprague-Dawley rat brain at 10 mg/kg, po after 2 hrs
[7] = Plasma concentration in Sprague-Dawley rat at 10 mg/kg, po after 2 hrs

**Q.** With COc1cccc(-c2ccc(Cn3cc(C(=O)O)c(=O)c4cccc(F)c43)nc2)c1 as the compound, how does the IP [1] read?
**A.** Its IP is 89 nM.

**Q.** Which IP [1] does the source give for CC(=O)Nc1ccc(-c2ccc(Cn3cc(C(=O)O)c(=O)c4cccc(F)c43)nc2)cc1 here?
**A.** Its IP is 78 nM.

**Q.** For CS(=O)(=O)c1ccccc1-c1ccc(Cn2cc(C(=O)O)c(=O)c3cccc(F)c32)nc1, which IP [1] is on record?
**A.** Its IP is 97 nM.

**Q.** For O=C(O)c1cn(Cc2ccc(-c3ccccc3)cn2)c2c(F)cccc2c1=O, which fold change (FC) [2] is on record?
**A.** The fold change (FC) was 37.

**Q.** What about the Emax [3] of the same compound?
**A.** The Emax was 80%.

**Q.** And the IP [1]?
**A.** Its IP is 153 nM.

**Q.** With O=C(O)c1cn(Cc2ccc(-c3cncc(F)c3)cn2)c2c(F)cccc2c1=O as the compound, how does the IP [1] read?
**A.** The IP was 680 nM.

**Q.** Which IP [1] does the source give for O=C(O)c1cn(Cc2ccc(-c3ccnc(Cl)c3)cn2)c2c(F)cccc2c1=O here?
**A.** Its IP is 169 nM.

**Q.** With COc1ccc(Cn2cc(C(=O)O)c(=O)c3ccccc32)cc1 as the compound, how does the IP [1] read?
**A.** The IP was 660 nM.

**Q.** With O=C(O)c1cn(Cc2ccc(-c3ccccc3)nc2)c2c(F)cccc2c1=O as the compound, how does the Emax [3] read?
**A.** The Emax was 97%.

**Q.** And the IP [1]?
**A.** The IP was 604 nM.

**Q.** For O=C(O)c1cn(Cc2ccc(-c3ccc(F)cc3)nc2)c2c(F)cccc2c1=O, which IP [1] is on record?
**A.** The IP was 190 nM.

**Q.** Which IP [1] does the source give for O=C(O)c1cn(Cc2ccc(-c3ccc(F)cc3)nn2)c2c(F)cccc2c1=O here?
**A.** Its IP is 466 nM.

**Q.** For O=C(O)c1cn(Cc2cnc(-c3ccccc3)nc2)c2c(F)cccc2c1=O, which Emax [3] is on record?
**A.** Its Emax is 88%.

**Q.** What about the IP [1] of the same compound?
**A.** Its IP is 4000 nM.

**Q.** For O=C(O)c1cn(Cc2ccc(-c3cccs3)cn2)c2c(F)cccc2c1=O, which IP [1] is on record?
**A.** The IP was 150 nM.

**Q.** For O=C(O)c1cn(Cc2ccc(-c3cccnc3)nn2)c2c(F)cccc2c1=O, which IP [1] is on record?
**A.** Its IP is 778 nM.

**Q.** With Nc1cccc(-c2ccc(Cn3cc(C(=O)O)c(=O)c4cccc(F)c43)nc2)c1 as the compound, how does the fold change (FC) [2] read?
**A.** Its fold change (FC) is 45.

**Q.** And the IP [1]?
**A.** The IP was 21 nM.

**Q.** With O=C(O)c1cn(Cc2cnc(-c3ccccc3)cn2)c2c(F)cccc2c1=O as the compound, how does the Emax [3] read?
**A.** Its Emax is 85%.

**Q.** And the IP [1]?
**A.** The IP was 1300 nM.

**Q.** Which IP [1] does the source give for CN(C)c1cccc(-c2ccc(Cn3cc(C(=O)O)c(=O)c4cccc(F)c43)cn2)c1 here?
**A.** Its IP is 130 nM.

**Q.** With Cn1cc(-c2ccc(Cn3cc(C(=O)O)c(=O)c4c(F)ccc(F)c43)nc2)cn1 as the compound, how does the IP [1] read?
**A.** Its IP is 114 nM.

**Q.** Which concentration at 2 h [4] does the source give for Cn1cc(-c2ccc(Cn3cc(C(=O)O)c(=O)c4cccc(F)c43)nc2)cn1 here?
**A.** The concentration at 2 h was 40 nM.

**Q.** What about the fold change (FC) [2] of the same compound?
**A.** Its fold change (FC) is 37.

**Q.** What about the Kp at 2 h [5] of the same compound?
**A.** Its Kp at 2 h is 0.03.

**Q.** What about the concentration at 2 h [6] of the same compound?
**A.** The concentration at 2 h was 430 nM.

**Q.** And the concentration at 2 h [7]?
**A.** Its concentration at 2 h is 33300 nM.

**Q.** And the IP [1]?
**A.** The IP was 160 nM.

**Q.** Which IP [1] does the source give for O=C(O)c1cn(Cc2ccc(-c3ccc4[nH]ccc4c3)nc2)c2c(F)cccc2c1=O here?
**A.** Its IP is 65 nM.

**Q.** For CS(=O)(=O)c1cccc(-c2ccc(Cn3cc(C(=O)O)c(=O)c4cccc(F)c43)nn2)c1, which IP [1] is on record?
**A.** The IP was 1540 nM.

**Q.** With CS(=O)(=O)c1ccc(-c2ccc(Cn3cc(C(=O)O)c(=O)c4cccc(F)c43)nc2)cc1 as the compound, how does the fold change (FC) [2] read?
**A.** Its fold change (FC) is 33.

**Q.** And the IP [1]?
**A.** Its IP is 260 nM.

**Q.** With O=C(O)c1cn(Cc2ccc(-c3ccccc3)nn2)c2c(F)cccc2c1=O as the compound, how does the Emax [3] read?
**A.** Its Emax is 97%.

**Q.** What about the IP [1] of the same compound?
**A.** The IP was 390 nM.

**Q.** For O=C(O)c1cn(Cc2ncc(-c3ccccc3)cn2)c2c(F)cccc2c1=O, which Emax [3] is on record?
**A.** Its Emax is 90%.

**Q.** And the IP [1]?
**A.** Its IP is 2320 nM.

**Q.** Which IP [1] does the source give for O=C(O)c1cn(Cc2ccc(-c3ccc(F)nc3)nc2)c2c(F)cccc2c1=O here?
**A.** Its IP is 202 nM.

**Q.** For O=C(O)c1cn(Cc2ccc(-c3ccc(F)cc3)cn2)c2c(F)cccc2c1=O, which IP [1] is on record?
**A.** The IP was 67 nM.

**Q.** For O=C(O)c1cn(Cc2ccc(-c3ccc4[nH]ccc4c3)cn2)c2c(F)cccc2c1=O, which IP [1] is on record?
**A.** The IP was 57 nM.

**Q.** With CN(C)c1cccc(-c2ccc(Cn3cc(C(=O)O)c(=O)c4cccc(F)c43)nc2)c1 as the compound, how does the IP [1] read?
**A.** The IP was 110 nM.

**Q.** For O=C(O)c1cn(Cc2ccc(-c3ccc4[nH]ccc4c3)nn2)c2c(F)cccc2c1=O, which IP [1] is on record?
**A.** Its IP is 8660 nM.

**Q.** What does the source list for CS(=O)(=O)c1cccc(-c2ccc(Cn3cc(C(=O)O)c(=O)c4cccc(F)c43)cn2)c1?
**A.** Kp at 2 h [5]: 0.4; concentration at 2 h [6]: 154 nM; concentration at 2 h [7]: 382 nM; IP [1]: 28 nM

**Q.** Which IP [1] does the source give for Nc1ccc(-c2ccc(Cn3cc(C(=O)O)c(=O)c4cccc(F)c43)nc2)cn1 here?
**A.** Its IP is 200 nM.

**Q.** With Nc1cccc(-c2ccc(Cn3cc(C(=O)O)c(=O)c4cccc(F)c43)cn2)c1 as the compound, how does the IP [1] read?
**A.** The IP was 21 nM.

**Q.** For CN(C)c1ccc(-c2ccc(Cn3cc(C(=O)O)c(=O)c4cccc(F)c43)nc2)cn1, which IP [1] is on record?
**A.** The IP was 82 nM.

**Q.** Which IP [1] does the source give for O=C(O)c1cn(Cc2ccc(-c3ccc(Cl)nc3)nc2)c2c(F)cccc2c1=O here?
**A.** The IP was 169 nM.

**Q.** With CS(=O)(=O)c1cccc(-c2ccc(Cn3cc(C(=O)O)c(=O)c4cccc(F)c43)nc2)c1 as the compound, how does the IP [1] read?
**A.** Its IP is 97 nM.

**Q.** Which concentration at 2 h [4] does the source give for O=C(O)c1cn(Cc2ccc(-c3ccc(F)nc3)cn2)c2c(F)cccc2c1=O here?
**A.** Its concentration at 2 h is 97 nM.

**Q.** And the fold change (FC) [2]?
**A.** Its fold change (FC) is 81.

**Q.** What about the Kp at 2 h [5] of the same compound?
**A.** The Kp at 2 h was 0.05.

**Q.** And the concentration at 2 h [6]?
**A.** The concentration at 2 h was 311 nM.

**Q.** And the concentration at 2 h [7]?
**A.** Its concentration at 2 h is 12800 nM.

**Q.** And the IP [1]?
**A.** The IP was 100 nM.

**Q.** Which results are given for O=C(O)c1cn(Cc2ccc(-c3cccnc3)cn2)c2c(F)cccc2c1=O?
**A.** concentration at 2 h [4]: 25 nM; Kp at 2 h [5]: 0.05; concentration at 2 h [6]: 154 nM; concentration at 2 h [7]: 2790 nM; IP [1]: 370 nM
